Only some compounds are listed: those with a hit (about 3.9% of all), similar ones and a draw of the others.
TAAR1 agonist = human TAAR1 agonists, primary screen, Fluo-8 calcium fluorescence, CHO RD-HGA16 cells; Trace amine-associated receptor 1 (Homo sapiens), Q96RJ0; vehicle wells 0%, saturating PEA agonist 100%; activation, % at 3 µM; 360,000 tested, 0.99% active;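 active means activation above the mean activation of all test compounds in the run plus 3 SD, cut at about 38% in these data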
Target sequence (Q96RJ0 whole entry, looked up): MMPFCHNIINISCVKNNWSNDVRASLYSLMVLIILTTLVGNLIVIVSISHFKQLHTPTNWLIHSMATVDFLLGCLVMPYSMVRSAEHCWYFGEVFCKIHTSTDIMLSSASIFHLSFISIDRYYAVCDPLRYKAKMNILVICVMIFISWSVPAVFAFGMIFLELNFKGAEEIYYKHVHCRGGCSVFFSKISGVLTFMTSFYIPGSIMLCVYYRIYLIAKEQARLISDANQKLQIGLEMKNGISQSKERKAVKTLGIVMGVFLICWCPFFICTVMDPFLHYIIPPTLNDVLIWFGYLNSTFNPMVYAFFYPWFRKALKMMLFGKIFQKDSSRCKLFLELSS
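System: CHO RD-HGA16 cells carrying human TAAR1 plus Gα16; Incubation: 17-24 h seeding, 75 min 37 °C dye, 30 min RT; Measured by: Fluo-8 fluorescence, 5 s baseline then 140 s kinetic read; Control set: DMSO and PEA EC100; Replication: single well for each compound.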
TAAR1 antag = human TAAR1 antagonists, primary screen, Fluo-8 calcium fluorescence, CHO RD-HGA16 cells; antagonist; inhibition, % at 3 µM; 360,000 tested, 1.5% active; AID 624466, 2012;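 active means inhibition above a per-plate cutoff, the mean inhibition of test compounds on that plate plus 3 SD, cut at about 49% in these data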;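 further: 0% = DMSO plus EC80 beta-PEA response and 100% = DMSO alone without agonist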
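Test system: RD-HGA16 CHO cells with stable hTAAR1 and Gα16 / Probe or stimulus: EC80 β-phenethylamine stimulus / Times: seeding 17-24 h prior, 75-min 37 °C, 30-min RT dye loading / Detection: Fluo-8 calcium-sensitive fluorescence / Read-out basis: % inhibition scaled between DMSO and EC80 PEA controls / Repeats: singlicate, one well per test compound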
M1 PAM = human M1 muscarinic receptor positive allosteric modulators, primary screen, CHO-K1 cells, Fluo-8 calcium fluorescence, 1536-well; CHO-K1 hM1, ACh EC20; 0% = ACh EC20, 100% = maximal ACh; activation, % at 3 µM; 360,000 tested, 0.088% active; AID 588819, 2011; in the data active means activation above about 19%, passing the limit was not always enough
CHRM1 antagonist = human M1 muscarinic receptor antagonists, primary screen, CHO-K1 cells, Fluo-8 calcium fluorescence, 1536-well; Muscarinic acetylcholine receptor M1 (Homo sapiens), P11229; CHO-K1 hM1, ACh EC80 antagonist; inhibition, % at 3 µM; 360,000 tested, 1.3% active; AID 588852, 2011;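 active means percent inhibition above its own plate's cutoff, namely the mean of that plate's compound wells plus 3 SD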;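 further: peak over basal fluorescence ratio during 140 s after agonist addition; 0% = ACh EC80 plus DMSO and 100% = DMSO alone without agonist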
m5-HT2A agonist = mouse Htr2a agonists via beta-arrestin recruitment, primary screen, cell-based, luminescence; 5-hydroxytryptamine receptor 2A (Mus musculus), P35363; CHO-K1 mHTR2A beta-arrestin complementation; percent of 30 µM serotonin response; activation, % at 7.6 µM; 360,000 tested, 0.66% active;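 active means activation above a run cutoff, the mean activation of all tested compounds plus 3 SD, cut at about 14% in these data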;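 further: 0% = plate median of compound wells and 100% = 30 µM serotonin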
CHRM1 agonist = human M1 muscarinic receptor agonists, primary screen, Fluo-8 calcium fluorescence, CHO-K1 cells, HTS. Muscarinic acetylcholine receptor M1 (Homo sapiens), P11229. CHO-K1 hM1, agonist mode; 0% DMSO, 100% acetylcholine EC100. activation, % at 3 µM. 360,000 tested, 0.33% active;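 active means activation above the run's mean compound activation plus 3 SD, cut at about 16% in these data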;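 further: peak over basal fluorescence ratio within a 140 s kinetic read after compound addition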
* hit, by the source's call; nt = no result shown.

SMILES | TAAR1 agonist | TAAR1 antag | M1 PAM | CHRM1 antagonist | m5-HT2A agonist | CHRM1 agonist
COC(=O)[C@]12CCCCC=C1N(Cc1cccc3ccccc13)C(=O)[C@H](CC(=O)NCCC(C)C)C2 | 9 | 62* | nt | nt | 0 | nt
CCN(CC#CCC1(O)c2ccccc2-c2ccccc21)C(C)C | 3 | -6 | -22 | 71* | 0 | -6
CCOC(=O)C1=C(C)NC(C)=C(C(=O)OCC)C1C(=O)OCC(=O)NCCc1ccc(S(N)(=O)=O)cc1 | 1 | -11 | 21 | -12 | 5 | 3
O=C(NCc1ccc(F)cc1)c1cc(-c2ccco2)on1 | 38* | 20 | 5 | -7 | 2 | -6
CC1(c2ccccc2)NC(=O)N(CC(=O)NCc2ccc3c(c2)OCO3)C1=O (stereo unspecified) | -3 | 6 | 8 | -4 | 10 | -4
CCCn1c(N)c(N(CCOC)C(=O)c2cc3c(s2)CCC(CC)C3)c(=O)[nH]c1=O (stereo unspecified) | 3 | 1 | -12 | 15 | 8 | -2
COCCCNCCOc1ccc(C(C)(C)c2ccccc2)cc1 | 29 | -16 | -21 | 15 | -4 | -10
O=C1CSC(c2ccccc2Br)N1c1ccc(Cl)cn1 (stereo unspecified) | -3 | 14 | -22 | 59* | -2 | -6
CN(C)c1ccc(-c2csc(C(C)(O)c3ccc(F)c(F)c3)n2)cc1 (stereo unspecified) | 2 | -20 | -13 | 25* | -7 | -5
O=C(N[C@H](C(=O)N1CCC[C@H]1C(=O)NC1CCCC1)C1CCCCC1)c1ccc(Cl)c(Cl)c1 | -3 | -16 | nt | nt | nt | nt
CSc1nsc(SC)c1C(=O)OCC(F)(F)F | 4 | -12 | 24* | -52 | 2 | -1
COc1cccc(CN2CCCC(C(=O)Nc3ccc(-c4cscn4)cc3)C2)c1 (stereo unspecified) | 17 | 0 | -20 | 35* | -15 | -3
CC(=O)Nc1ccc(Nc2cc(C)nc3c(-c4ccccc4)cnn23)cc1 | 41* | 49* | -3 | 11 | -2 | -3
CC1CC(C)CN(CCOCCSc2ccc(Cl)cc2)C1 (stereo unspecified) | 5 | -6 | -21 | 35* | -1 | -4
CCCCCCC12C(=Cc3cc(C)ccc31)c1ccccc1C(CC(=O)NCc1ccccc1)N2C(=O)OC (stereo unspecified) | -1 | -15 | nt | nt | nt | nt
O=C1c2ccccc2C(=O)N1CSc1nnc2c3ccccc3n(CCc3ccccc3)c2n1 | nt | nt | 5 | -50 | -5 | -1
O=C(NCc1ccccc1)[C@@H]1CCCN1C(=O)[C@@H](NS(=O)(=O)c1ccc(F)cc1F)c1ccccc1 | 0 | -20 | nt | nt | nt | nt
Cc1ccc(-c2csc(NC(=O)c3cccc(N4C(=O)CCC4=O)c3)n2)o1 | nt | nt | -1 | -3 | 2 | -3
CCOc1ncccc1C(=O)NCc1ccccc1F | -2 | -28 | 6 | -3 | -2 | -7
O=C(NCCc1ccc(F)cc1)C(=O)NCC1CCCN1S(=O)(=O)c1cccs1 (stereo unspecified) | 33 | 61* | 1 | 8 | -2 | 1
N#Cc1ccccc1NC(=O)CC1CCCCC1 | 5 | -3 | 9 | -11 | 4 | -5
CCOc1ccc(C(=O)NCC(=O)OCc2cc([N+](=O)[O-])cc3c2OCOC3)cc1OCC | 1 | -13 | 7 | -8 | 0 | -8
C=CC[C@@H](CC(=O)N(CCO)Cc1ccccc1)C(=O)N[C@H](C)COC(=O)[C@@H](CC=C)Cc1ccc(F)cc1 | 6 | -28 | 3 | 1 | -6 | 1
O=C(/C=C(\Nc1ccc(Cl)c(Cl)c1)c1ccccc1)c1ccccc1 | -1 | 12 | nt | nt | nt | nt
